Data as given in ChEMBL document CHEMBL4339193, “Phenotypic Screening-Based Identification of 3,4-Disubstituted Piperidine Derivatives as Macrophage M2 Polarization Modulators: An Opportunity for Treating Multiple Sclerosis” (J Med Chem, 2019).
The source made the active and inactive calls. The calls are words filed in the database; no cut-off is given here.

Tests used:
[1] = Tmax in Sprague-Dawley rat at 50 mg/kg, po administered as single dose via gavage by LC/MS analysis; type: ADME, organism-based; conditions: in vivo
Outline: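 Single dose given to rats. Venous blood (100 µL) drawn at 0, 0.5, 1, 2, 4, 8 and 12 h. Plasma separated by centrifugation and stored at -20 °C, then compound measured by LC/MS. Cmax, Tmax, t1/2 and AUC derived from the concentration-time data.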

RAW264.7 [2] = test: Modulation of M2 polarization in mouse RAW264.7 cells assessed as up regulation of CCR2 mRNA expression at 300 nM measured after 24 hrs by qRT-PCR analysis; type: functional, cell-based
Mus musculus [3] = test: (§1) Antiinflammatory activity in C57BL/6J mouse model of MOG (35 to 55 residues)/pertussis toxin/complete Freund's adjuvant-induced experimental allergic encephalomyelitis assessed as effect on Treg cell population in draining lymph nodes by measuring change in CD4 level at 200 mg/kg, ig administered daily starting from 7 days post-immunization measured after 13 to 19 days post-immunization by flow cytometry analysis; type: functional, organism-based
Outline: (§2)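 MOG35-55/CFA EAE mice were dosed daily in saline from day 7 and sampled between days 13 and 19. Spleens and dLNs were mechanically dissociated to single cells. CNS cells came from collagenase IV digestion and a 70%/30% Percoll gradient. Cells were surface-stained with fluorochrome antibodies, including CD4, CD11b, CD11c and MHC-II, and analysed by flow cytometry.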

Mus musculus [4] = test: (§3) Inhibition of M1 polarization in C57BL/6J mouse model of MOG (35 to 55 residues)/pertussis toxin/complete Freund's adjuvant-induced experimental allergic encephalomyelitis assessed as CD86 level in spleen at 200 mg/kg, ig administered daily starting from 7 days post-immunization measured after 13 to 19 days post-immunization by flow cytometry analysis (reference value: 11.8%); type: functional; set-up: scale not given: the % may be the effect or the level left
Outline: (§4)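 MOG35-55/CFA EAE mice were dosed daily in saline from day 7 and sampled between days 13 and 19. Cells came from spleen and dLN by mechanical dissociation and from CNS by collagenase IV/Percoll. They were stained for F4/80 with CD206 (M2) or CD86 (M1), and each was read by flow cytometry as a percentage of total F4/80+ macrophages.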

Mus musculus [5] = test: as §1, with “TH1” for “effect on Treg”, “spinal cord” for “draining lymph nodes”, “IFNgamma” for “change in CD4”, “14” for “13”, “21” for “19”, “analysis (reference value: 22.3%)” for “analysis”; type: functional
Outline: (§5)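 EAE induced with MOG35-55 (2 mg/ml in PBS) emulsified in CFA containing 4 mg/ml heat-killed M. tuberculosis H37Ra, injected s.c. into the neck and both hindlegs. Drug in saline daily from day 7. Between days 13 and 19, CNS mononuclear cells were taken by collagenase IV digestion and a 70%/30% Percoll gradient. Cells were restimulated 5 h with brefeldin A 2 µg/ml, PMA 0.1 µg/ml and ionomycin 0.5 µg/ml, stained for surface CD4, fixed and permeabilised, then stained intracellularly for IFN-γ/IL-17A. Analysed by flow cytometry; n=4 mice per group.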

Mus musculus [6] = test: as §1, with “TH17” for “effect on Treg”, “spinal cord” for “draining lymph nodes”, “IL17” for “change in CD4”, “14” for “13”, “21” for “19”, “analysis (reference value: 7.7%)” for “analysis”; type: functional; outline: as §5
[7] = Cmax in Sprague-Dawley rat at 10 mg/kg, iv administered as single dose by LC/MS analysis; type: ADME, organism-based; set-up: dose 10 mg/kg, route intravenous; conditions: in vivo
Outline: (§6)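 Single dose in rats; venous blood (100 µL) drawn at 0, 0.5, 1, 2, 4, 8 and 12 h, plasma separated by centrifugation and held at -20 °C. Compound measured by LC/MS; Cmax, Tmax, t1/2 and AUC derived from the concentration–time data.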

Mus musculus [8] = test: Antiinflammatory activity in C57BL/6J mouse model of MOG (35 to 55 residues)/pertussis toxin/complete Freund's adjuvant-induced experimental allergic encephalomyelitis assessed as reduction in demyelination in spinal cord at 200 mg/kg, ig administered daily starting from 7 days post-immunization measured after 14 days post-immunization by H and E staining based microscopic analysis; type: functional, organism-based
Outline: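 EAE mice dosed daily in saline from day 7 were perfused with PBS and fixed in 4% PFA on day 14; spinal cords were taken. For LFB, frozen OCT sections sat 3 h in 0.1% Luxol Fast Blue at 56-60°C, were differentiated in 0.05% lithium carbonate for 10-12 s, cleared in 70% ethanol, dehydrated and mounted. For H&E, paraffin sections were stained to assess inflammation.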

[9] = Toxicity in ICR mouse assessed as adverse effect at 400 mg/kg, ig administered daily for 14 days; type: organism-based; conditions: in vivo, po, 336 h
Outline: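 Repeated-dose study in healthy mice over 14 days. Read-outs were body weight change, serum parameters, and organ-to-body and organ-to-brain weight ratios.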

[10] = molecular target: RAC-alpha serine/threonine-protein kinase (Mus musculus) (UniProt P31750); test: Stimulation of AKT phosphorylation at 308 residue in mouse RAW264.7 cells at 300 nM measured after 4 to 24 hrs by Western blot analysis; type: cell-based
Chain of RAC-alpha serine/threonine-protein kinase (Mus musculus) (P31750 whole entry): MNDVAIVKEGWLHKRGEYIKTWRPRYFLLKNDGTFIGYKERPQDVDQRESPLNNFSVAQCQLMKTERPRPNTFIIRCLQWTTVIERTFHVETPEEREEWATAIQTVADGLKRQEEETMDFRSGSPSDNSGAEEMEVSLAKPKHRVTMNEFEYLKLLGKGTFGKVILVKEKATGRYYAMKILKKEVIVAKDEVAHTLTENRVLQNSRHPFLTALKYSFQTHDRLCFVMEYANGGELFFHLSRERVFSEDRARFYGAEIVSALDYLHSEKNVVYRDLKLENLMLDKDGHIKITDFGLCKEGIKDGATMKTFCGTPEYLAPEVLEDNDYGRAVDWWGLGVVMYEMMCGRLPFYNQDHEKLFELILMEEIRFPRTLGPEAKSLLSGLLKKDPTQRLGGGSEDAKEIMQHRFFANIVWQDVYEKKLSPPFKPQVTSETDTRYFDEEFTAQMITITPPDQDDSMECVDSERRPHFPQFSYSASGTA
Outline: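 Cell lysates separated by SDS-PAGE, transferred to PVDF and probed for Akt, p-Akt(308), p-Akt(473), Stat3, p-Stat3(Y705), Stat6 and p-Stat6; ECL detection, GAPDH as loading control.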

[11] = Oral bioavailability in Sprague-Dawley rat at 50 mg/kg administered as single dose via gavage by LC/MS analysis; type: ADME, organism-based; conditions: in vivo
[12] = Ratio of AUC (0 to t) to AUC (0 to infinity) in Sprague-Dawley rat at 50 mg/kg, po administered as single dose via gavage; type: ADME, organism-based; conditions: in vivo
[13] = AUC (0 to t) in Sprague-Dawley rat at 10 mg/kg, iv administered as single dose by LC/MS analysis; type: ADME, organism-based; conditions: in vivo; outline: as §6
RAW264.7 [14] = test: Inhibition of M1 polarization in mouse RAW264.7 cells assessed as down regulation of IL6R mRNA expression at 300 nM measured after 24 hrs by qRT-PCR analysis; type: functional, cell-based
Mus musculus [15] = test: as §3, with “draining lymph nodes” for “spleen”, “18.4%)” for “11.8%)”; type: functional; set-up: scale not given: the % may be the effect or the level left; outline: as §4
Mus musculus [16] = test: as §1, with “dendritic” for “Treg”, “CNS” for “draining lymph nodes”, “CD11c” for “CD4”; type: functional, organism-based; outline: as §2
RAW264.7 [17] = test: Inhibition of M1 polarization in mouse RAW264.7 cells assessed as down regulation of CD80 mRNA expression at 300 nM measured after 24 hrs by qRT-PCR analysis; type: functional, cell-based
BMDM = test: Antiinflammatory activity in LPS-induced C57BL/6J mouse BMDM cells assessed as suppression of M1 macrophage-stimulated Th17 cell population by measuring decrease in Il17 level at 300 nM measured after 48 hrs by ELISA; type: functional, cell-based
Outline: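 Supernatant collected from the 72 h coculture of CFSE-labelled naïve CD4+ T cells (anti-CD3/anti-CD28, 500 ng/ml each, 1:1) with BMDMs pretreated 48 h with 50 ng/ml LPS plus 300 nM compound. IFN-γ or IL-17A quantified by ELISA. Mean ± SEM, at least three independent experiments.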

Question: Which results are given for `Cl.Cn1ncc(Cl)c1-c1ccc(C(=O)N[C@@H]2CNCC[C@H]2c2cccc(F)c2)cc1`?
Answer: Tmax [1]: 3.25 h; Activity (RAW264.7 [2]): Active; Activity (Mus musculus [3]): inactive; Activity (Mus musculus [4]): 6.9%; Activity (Mus musculus [5]): 11.4%; Activity (Mus musculus [6]): 4.5%; Cmax [7]: 1000 ng/mL; Activity (Mus musculus [8]): Active; Activity [9]: Non-Toxic; Activity [10]: Active; bioavailability [11]: 50.6%; Ratio AUC [12]: 98.425%; AUC(0-t) [13]: 1840 ng·h/mL; inhibition (RAW264.7 [14]): Active; Activity (Mus musculus [15]): 11.5%; Activity (Mus musculus [16]): inactive; inhibition (RAW264.7 [17]): Active; Activity (BMDM): Active
